The values below come from ChEMBL document CHEMBL2062465, “Sesquiterpenoids from Incarvillea arguta: absolute configuration and biological evaluation” (J Nat Prod, 2012).

The source made the active and inactive calls. No cut-off for these calls is given here. Peptide text beside a SMILES is read from it. * marks the point of attachment. Cbz = O=C(OCc1ccccc1)*

Data set [1] relates to SW480. In words: Cytotoxicity against human SW480 cells after 48 hrs by MTT assay. Format: functional, cell-based. The settings on record: SW480, 48 h. Summed up:
(§1)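 MTT viability assay on human tumour lines. Adherent cells were seeded and allowed to attach 12 h before drug addition. Suspension cells were seeded immediately before dosing at (1−2) × 10^5 cells/mL. Cells were exposed to a range of concentrations for 48 h. Cisplatin and taxol were positive controls. IC50 values were calculated from viability.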

Data set [2] relates to MCF7. In words: Cytotoxicity against human MCF7 cells after 48 hrs by MTT assay. The note with it: MCF7, 48 h. In kind it is functional, cell-based. The essentials:
as §1
In general terms: Formazan colour is commonly taken as a measure of viable cells.

The test system of data set [3] is SMMC-7721. Briefly: Cytotoxicity against human SMMC7721 cells after 48 hrs by MTT assay. Format: functional, cell-based. The note with it: SMMC-7721, 48 h. Summed up: as §1
The test system of data set [4] is HL-60. In words: Cytotoxicity against human HL60 cells after 48 hrs by MTT assay. Format: functional, cell-based. The settings on record: HL-60, 48 h. Summed up:
as §1

Data set [5] deals with RAW264.7. In words: Cytotoxicity against mouse RAW264.7 cells at 0.04 to 25 uM by MTT assay. In kind it is cell-based. The note with it: raw264.7, 25 µM. Summed up: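 Viability of RAW264.7 macrophages was checked by MTT alongside each NO-production experiment, at 0.04, 0.2, 1, 5 and 25 μM.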
Data set [6] relates to RAW264.7. Briefly: Antiinflammatory activity in mouse RAW264.7 cells assessed as inhibition of LPS-stimulated NO production after 18 hrs by Griess reagent method. In kind it is functional, cell-based. The note with it: RAW264.7, 18 h. Summed up:
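NO release measured in LPS-stimulated RAW264.7 macrophages. DMSO wells were included, and MG-132 (proteasome inhibitor) served as positive control. Cell viability was checked by MTT in each experiment. IC50 was derived.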
(In general: Nitrite, measured by Griess reagent, commonly stands in for NO production.)

In data set [7] the test system is A549. Briefly: Induction of intracellular calcium influx in human A549 cells at 10 uM after 12 hrs by fluorescence analysis. In kind it is functional, cell-based. The essentials: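 A549 cells were seeded at 0.5 × 10^4 cells/well and grown 12 h. They were loaded with Fluo-4 AM for 30 min, then washed three times with HBSS. Compounds were tested at 10 μM in Ca2+-containing HBSS. Intracellular calcium was imaged and analysed on an automated cell-based fluorescence-imaging system.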
In general terms: A change in cytosolic calcium serves as a functional read-out for many receptors and channels.

Broadly, the IC50 is the concentration that gives 50% inhibition. For the molecule `C=C(CO)[C@@H]1CC(=O)C2=CCC[C@H](C)[C@@]2(C)C1` [ARGUTOSINE B], the IC50 in data set [1] is 15.6 µM; in data set [2], 13.5 µM; in data set [3], 34.1 µM; in data set [4], 15.2 µM; in data set [6], 5.7 µM. Moreover, the Activity entry in data set [5] is “Non-toxic”.

For the molecule `C[C@H]1CCC=C2C(=O)C=C([C@]3(CO)CC[C@@](O)(CO)C4=C3C(=O)C3=CCC[C@H](C)[C@@]3(C)C4)C[C@@]21C` [DIINCARVILONE A], the IC50 in data set [1], in data set [2], in data set [3] and in data set [4] was greater than 40 µM in each case. Further, in data set [7], the result was Active.

For the molecule `C[C@H]1CCC=C2C(=O)C=C([C@]3(CO)CC[C@](O)(CO)C4=C3C(=O)C3=CCC[C@H](C)[C@@]3(C)C4)C[C@@]21C` [DIINCARVILONE B], the IC50 in data set [1], in data set [2], in data set [3] and in data set [4] was greater than 40 µM each time. The result in data set [7] was Active.

For `C[C@H]1CCC=C2C(=O)C=C([C@]3(CO)CC[C@@H](CO)C4=C3C(=O)C3=CCC[C@H](C)[C@@]3(C)C4)C[C@@]21C` [DIINCARVILONE C], the IC50 in data set [1], in data set [2], in data set [3] and in data set [4] was greater than 40 µM throughout.

For the molecule `C[C@H]1CCC=C2C(=O)C=C([C@]3(CO)CCC(=O)C4=C3C(=O)C3=CCC[C@H](C)[C@@]3(C)C4)C[C@@]21C` [DIINCARVILONE D], the IC50 in data set [1], in data set [2], in data set [3] and in data set [4] was greater than 40 µM in each case. Besides, the outcome in data set [7] was Active.

As to `C[C@H](CO)C1=CC(=O)C2=CCC[C@H](C)[C@@]2(C)C1` [INCARVILONE A], the IC50 in data set [1], in data set [2], in data set [3] and in data set [4] was greater than 40 µM throughout.

On to `CC(C)C[C@@H](C=O)NC(=O)[C@H](CC(C)C)NC(=O)[C@H](CC(C)C)NC(=O)OCc1ccccc1` [MG-132] (Cbz-Leu-Leu-Leu-aldehyde), for which the IC50 in data set [6] turned out to be 0.08 µM.
